Measurements from ChEMBL document CHEMBL3297729, “Design, synthesis and biological activity of piperlongumine derivatives as selective anticancer agents” (Eur J Med Chem, 2014).
Active and inactive are the calls of the source. No cut-off for these calls is given here.

Experiments:
[1] = test system: HCT-116; test: Cytotoxicity against human HCT116 cells after 72 hrs by MTT assay; format: functional, cell-based; details: HCT-116, 72 h
How it was run: (§1)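 MTT assay. Cells seeded at 5 × 10^3/well and grown 24 h at 37 °C in humidified 5% CO2. Compounds added at a range of concentrations in triplicate wells, with 0.1% DMSO as control, for 72 h. MTT (5 mg/mL solution) added for a further 4 h. Formazan dissolved in DMSO and absorbance read at 570 nm. IC50 derived by the Logit method.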

[2] = test system: A549; test: Cytotoxicity against human A549 cells after 72 hrs by MTT assay; format: functional, cell-based; details: A549, 72 h; how it was run: as §1
[3] = Cytotoxicity against human Hep3B cells after 72 hrs by MTT assay; format: functional, cell-based, Hep 3B2; how it was run: as §1
[4] = test system: WI-38; test: Cytotoxicity against human WI38 cells after 72 hrs by MTT assay; format: cell-based; details: WI-38, 72 h; how it was run: as §1
[5] = test system: MDA-MB-231; test: Cytotoxicity against human MDA-MB-231 cells after 72 hrs by MTT assay; format: functional, cell-based; details: MDA-MB-231, 72 h; how it was run: as §1
[6] = test system: MRC5; test: Cytotoxicity against human MRC5 cells after 72 hrs by MTT assay; format: cell-based; details: MRC5, 72 h; how it was run: as §1
[7] = Cytotoxicity against human ZR75-30 cells after 72 hrs by MTT assay; format: functional, cell-based; details: ZR-75-30, 72 h; how it was run: as §1
[8] = Selectivity ratio of IC50 for human MRC5 cells to IC50 for human HCT116 cells; format: ADME, cell-based, HCT-116; details: MRC5 cells versus HCT116 cells, read-out: Ratio IC50
[9] = Selectivity ratio of IC50 for human MRC5 cells to IC50 for human MDA-MB-231 cells; format: ADME, cell-based; details: MRC5 cells versus MDA-MB-231 cells, read-out: Ratio IC50
[10] = Selectivity ratio of IC50 for human MRC5 cells to IC50 for human ZR75-30 cells; format: ADME, cell-based; details: MRC5 cells versus ZR75-30 cells, read-out: Ratio IC50
[11] = test system: A549; test: Increase of ROS level in human A549 cells at 10 uM after 1 hr by fluorescence microscopic analysis; format: functional, cell-based
How it was run: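 Cells treated with compound or DMSO for 1 h, then loaded with 10 μM DCFH-DA for 30 min at 37 °C. Washed twice with PBS and imaged at once by fluorescence microscopy. Mean fluorescence compared with control.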

[12] = test system: A549; test: Antitumor activity against human A549 cells xenografted in BALB/C nude mouse assessed as inhibition of tumor growth at 2 mg/kg, ip administered for 14 days; format: functional; details: 336 h, route intraperitoneal
[13] = test system: Mus musculus; test: Toxicity in human A549 cells xenografted BALB/C nude mouse assessed as reduction of body weight at 2 mg/kg, ip administered for 14 days; format: organism-based; set-up: dose 2 mg/kg, route intraperitoneal; details: in vivo, 336 h
How it was run: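 Male BALB/C nude mice (18–20 g) implanted sc in the right axilla with A549 cells. Dosing began at tumor volume about 100–300 mm3 (day 17): 2 mg/kg ip daily for 14 days, in normal saline with tween-80 as solubilizer. Six mice per treatment group, eight controls. Caliper tumor volume (1/2·a·b²) and body weight recorded every 4 days. Sacrifice on days 30–33 and tumors excised.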

## CCC/C(=C\c1cc(OC)c(OC)c(OC)c1)C(=O)N1CCC=C(Br)C1=O
[1]
  IC50: 2.14 µM
[2]
  IC50: 2.63 µM
[3]
  IC50: 5.54 µM
[4]
  IC50: 5.02 µM
[5]
  IC50: 2.36 µM

## COc1cc(/C=C/C(=O)N2CCC=C(Br)C2=O)cc(OC)c1OC
[1]
  IC50: 7.12 µM
[2]
  IC50: 4.79 µM
[3]
  IC50: 8.09 µM
[4]
  IC50: 20.7 µM
[5]
  IC50: 2.73 µM

## CC/C(=C\c1cc(OC)c(OC)c(OC)c1)C(=O)N1CCC=CC1=O
[1]
  IC50: 12.3 µM
[2]
  IC50: 17.9 µM
[6]
  IC50: 13.5 µM
[5]
  IC50: 23.7 µM
[7]
  IC50: 3.16 µM

## CCCC/C(=C\c1cc(OC)c(OC)c(OC)c1)C(=O)N1CCC=C(Cl)C1=O
[1]
  IC50: 7.53 µM
[2]
  IC50: 3.78 µM
[3]
  IC50: 14.8 µM
[4]
  IC50: 7.93 µM
[5]
  IC50: 6.55 µM

## CC/C(=C\c1cc(OC)c(OC)c(OC)c1)C(=O)N1CCC=C(N2CCOCC2)C1=O
[1]
  IC50: > 100 µM
[2]
  IC50: > 100 µM
[6]
  IC50: > 100 µM
[5]
  IC50: > 100 µM
[7]
  IC50: > 100 µM

## CCC/C(=C\c1cc(OC)c(OC)c(OC)c1)C(=O)N1CCC=C(Cl)C1=O
[1]
  IC50: 8.08 µM
[2]
  IC50: 3.81 µM
[3]
  IC50: 22.4 µM
[4]
  IC50: 10.4 µM
[5]
  IC50: 8.13 µM

## COc1cc(/C=C/C(=O)N2CCC=C(N3CCOCC3)C2=O)cc(OC)c1OC
[1]
  IC50: 47.2 µM
[2]
  IC50: > 100 µM
[6]
  IC50: 56.1 µM
[5]
  IC50: > 100 µM
[7]
  IC50: 52.6 µM

## COc1cc(/C=C(\C)C(=O)N2CCC=C(Br)C2=O)cc(OC)c1OC
[1]
  IC50: 6.2 µM
[2]
  IC50: 2.67 µM
[3]
  IC50: 3.1 µM
[4]
  IC50: 7.16 µM
[5]
  IC50: 2.47 µM

## COc1cc(/C=C/C(=O)N2CCC=C(Cl)C2=O)cc(OC)c1OC
[1]
  IC50: 4.28 µM
[2]
  IC50: 19.8 µM
[6]
  IC50: 14.3 µM
[5]
  IC50: 6.71 µM
[8]
  selectivity ratio: 2
[7]
  IC50: 4.49 µM
[9]
  selectivity ratio: 2
[10]
  selectivity ratio: 2

## COc1cc(/C=C(\C)C(=O)N2CCC=C(Cl)C2=O)cc(OC)c1OC
[1]
  IC50: 9.85 µM
[2]
  IC50: 3.94 µM
[3]
  IC50: 16.7 µM
[11]
  Activity: Active
[4]
  IC50: 19.6 µM
[5]
  IC50: 6.07 µM
[12]
  inhibition in vivo at 2 mg/kg: 48.6%
[13]
  Activity: Non-toxic

## COc1cc(/C=C(\C)C(=O)N2CCC=C(N3CCOCC3)C2=O)cc(OC)c1OC
[1]
  IC50: > 100 µM
[2]
  IC50: > 100 µM
[6]
  IC50: > 100 µM
[5]
  IC50: > 100 µM
[7]
  IC50: > 100 µM

## COc1cc(/C=C(\C)C(=O)N2CCC=CC2=O)cc(OC)c1OC
[1]
  IC50: 10.3 µM
[2]
  IC50: 23.9 µM
[6]
  IC50: 19.4 µM
[5]
  IC50: 11.7 µM
[7]
  IC50: 3.32 µM

## CC/C(=C\c1cc(OC)c(OC)c(OC)c1)C(=O)N1CCC=C(Br)C1=O
[1]
  IC50: 3.02 µM
[2]
  IC50: 2.18 µM
[3]
  IC50: 8.12 µM
[4]
  IC50: 7.94 µM
[5]
  IC50: 2.12 µM

## CCCC/C(=C\c1cc(OC)c(OC)c(OC)c1)C(=O)N1CCC=C(Br)C1=O
[1]
  IC50: 2.59 µM
[2]
  IC50: 2.56 µM
[3]
  IC50: 14.8 µM
[4]
  IC50: 9.21 µM
[5]
  IC50: 2.44 µM

## CCC/C(=C\c1cc(OC)c(OC)c(OC)c1)C(=O)N1CCC=C(N2CCOCC2)C1=O
[1]
  IC50: > 100 µM
[2]
  IC50: > 100 µM
[6]
  IC50: 52.5 µM
[5]
  IC50: > 100 µM
[7]
  IC50: > 100 µM

## COc1cc(/C=C/C(=O)N2CCC=CC2=O)cc(OC)c1OC [PIPLARTINE]
[1]
  IC50: 6.04 µM
[2]
  IC50: 22.9 µM
[3]
  IC50: 69.5 µM
[6]
  IC50: 35 µM
[4]
  IC50: 26.8 µM
[5]
  IC50: 8.46 µM
[7]
  IC50: 5.86 µM

## CC/C(=C\c1cc(OC)c(OC)c(OC)c1)C(=O)N1CCC=C(Cl)C1=O
[1]
  IC50: 9.17 µM
[2]
  IC50: 4.06 µM
[3]
  IC50: 19 µM
[4]
  IC50: 5.48 µM
[5]
  IC50: 7.27 µM
